Measurements published in ChEMBL document CHEMBL3244382, “Structural requirements for antileukemic activity among the naturally occurring and semisynthetic maytansinoids” (J Med Chem, 1978).
Converted amounts (≈) assume the structure as drawn. The source made the active and inactive calls.

How the values were obtained:
[1] = system: P388; assay: Antitumor activity against mouse P388 cells allografted in PS mouse assessed as median survival time at 25 ug/kg relative to control; assay type: functional
How it was run: (§1)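 P388 leukemia (PS) in mice, six mice started per dose group. Read-out is T/C: median survival time of the treated group divided by that of the untreated control group, expressed as a percent. The NIH protocol counts a compound as active when T/C > 125%.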

[2] = system: P388; assay: Antitumor activity against mouse P388 cells allografted in PS mouse assessed as median survival time at 3.1 ug/kg relative to control; assay type: functional; how it was run: as §1
[3] = system: P388; assay: Antitumor activity against mouse P388 cells allografted in PS mouse assessed as median survival time at 6.2 ug/kg relative to control; assay type: functional; how it was run: as §1
[4] = system: KB; assay: Cytotoxicity against human KB cells; assay type: functional; conditions: read-out: ED50 (the source's name)
[5] = system: Mus musculus; assay: Toxicity in PS mouse allografted with mouse P388 cells assessed as survival at 0.4 ug/kg after 4 days; assay type: organism-based; conditions: in vivo, 0.0004 mg/kg, 96 h
How it was run: (§2)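 PS (P388) leukemic mice, six started per dose group. Toxicity scored as survivors on the toxicity day over the number of mice started. The toxicity day is normally 4 days after the first injection.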

[6] = system: Mus musculus; assay: Toxicity in PS mouse allografted with mouse P388 cells assessed as change in body weight at 6.2 ug/kg relative to control; assay type: organism-based; conditions: in vivo, 0.0062 mg/kg
How it was run: (§3)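 P388 (PS) leukemia in mice, 6 mice per dose group. Weight change is the difference in grams between treated and control animals. Survivors are recorded on toxicity day, normally 4 days after the first injection.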

[7] = system: P388; assay: Antitumor activity against mouse P388 cells allografted in PS mouse assessed as median survival time at 12.5 ug/kg relative to control; assay type: functional; how it was run: as §1
[8] = system: Mus musculus; assay: Toxicity in PS mouse allografted with mouse P388 cells assessed as survival at 50 ug/kg after 4 days; assay type: organism-based; conditions: in vivo, 0.05 mg/kg, 96 h; how it was run: as §2
[9] = system: Mus musculus; assay: Toxicity in PS mouse allografted with mouse P388 cells assessed as survival at 0.1 ug/kg after 4 days; assay type: organism-based; conditions: in vivo, 0.0001 mg/kg, 96 h; how it was run: as §2
[10] = system: Mus musculus; assay: Toxicity in PS mouse allografted with mouse P388 cells assessed as change in body weight at 3.1 ug/kg relative to control; assay type: organism-based; conditions: in vivo, 0.0031 mg/kg; how it was run: as §3
[11] = system: Mus musculus; assay: Toxicity in PS mouse allografted with mouse P388 cells assessed as survival at 3.1 ug/kg after 4 days; assay type: organism-based; conditions: in vivo, 0.0031 mg/kg, 96 h; how it was run: as §2
[12] = system: Mus musculus; assay: Toxicity in PS mouse allografted with mouse P388 cells assessed as survival at 6.2 ug/kg after 4 days; assay type: organism-based; conditions: in vivo, 0.0062 mg/kg, 96 h; how it was run: as §2
[13] = system: P388; assay: Antitumor activity against mouse P388 cells allografted in PS mouse assessed as median survival time at 1.6 ug/kg relative to control; assay type: functional; how it was run: as §1
[14] = system: Mus musculus; assay: Toxicity in PS mouse allografted with mouse P388 cells assessed as change in body weight at 0.2 ug/kg relative to control; assay type: organism-based; conditions: in vivo, 0.0002 mg/kg
How it was run: (§4)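 PS (P388 leukemia) mice, six per dose group. Toxicity read as the difference in grams between the weights of treated and control animals.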

[15] = system: Mus musculus; assay: Toxicity in PS mouse allografted with mouse P388 cells assessed as survival at 25 ug/kg after 4 days; assay type: organism-based; conditions: in vivo, 0.025 mg/kg, 96 h; how it was run: as §2
[16] = system: P388; assay: Antitumor activity against mouse P388 cells allografted in PS mouse assessed as median survival time at 0.8 ug/kg relative to control; assay type: functional; how it was run: as §1
[17] = system: Mus musculus; assay: Toxicity in PS mouse allografted with mouse P388 cells assessed as change in body weight at 50 ug/kg relative to control; assay type: organism-based; conditions: in vivo, 0.05 mg/kg; how it was run: as §3
[18] = system: Mus musculus; assay: Toxicity in PS mouse allografted with mouse P388 cells assessed as change in body weight at 0.8 ug/kg relative to control; assay type: organism-based; conditions: in vivo, 0.0008 mg/kg; how it was run: as §4
[19] = system: Mus musculus; assay: Toxicity in PS mouse allografted with mouse P388 cells assessed as change in body weight at 1.6 ug/kg relative to control; assay type: organism-based; conditions: in vivo, 0.0016 mg/kg; how it was run: as §3
[20] = system: P388; assay: Antitumor activity against mouse P388 cells allografted in PS mouse assessed as median survival time at 0.4 ug/kg relative to control; assay type: functional; how it was run: as §1
[21] = system: Paracentrotus lividus; assay: Antimitotic activity against sea urchin eggs assessed as drug level causing inhibition of mitosis; assay type: functional; conditions: Egg
[22] = system: Mus musculus; assay: Toxicity in PS mouse allografted with mouse P388 cells assessed as survival at 0.2 ug/kg after 4 days; assay type: organism-based; conditions: in vivo, 0.0002 mg/kg, 96 h; how it was run: as §2
[23] = biological target: Tubulin (Homo sapiens) (UniProt P68371+Q9H4B7+P0DPH7+P68366+Q13509+Q71U36+P04350+Q3ZCM7+P07437+P68363+Q9BQE3+Q6PEY2+Q13885+Q9BVA1+Q9BUF5); assay: Inhibition of brain tubulin polymerization (unknown origin) at 37 degC by spectrophotometry
[24] = system: P388; assay: Antitumor activity against mouse P388 cells allografted in PS mouse assessed as median survival time at 50 ug/kg relative to control; assay type: functional; how it was run: as §1
[25] = system: P388; assay: Antitumor activity against mouse P388 cells allografted in PS mouse assessed as median survival time at 0.1 ug/kg relative to control; assay type: functional; how it was run: as §1
[26] = system: Mus musculus; assay: Toxicity in PS mouse allografted with mouse P388 cells assessed as change in body weight at 0.4 ug/kg relative to control; assay type: organism-based; conditions: in vivo, 0.0004 mg/kg; how it was run: as §4
[27] = system: Mus musculus; assay: Toxicity in PS mouse allografted with mouse P388 cells assessed as survival at 0.8 ug/kg after 4 days; assay type: organism-based; conditions: in vivo, 0.0008 mg/kg, 96 h; how it was run: as §2
[28] = system: Mus musculus; assay: Toxicity in PS mouse allografted with mouse P388 cells assessed as change in body weight at 12.5 ug/kg relative to control; assay type: organism-based; conditions: in vivo, 0.0125 mg/kg; how it was run: as §3
[29] = system: Mus musculus; assay: Toxicity in PS mouse allografted with mouse P388 cells assessed as survival at 12.5 ug/kg after 4 days; assay type: organism-based; conditions: in vivo, 0.0125 mg/kg, 96 h; how it was run: as §2
[30] = system: Mus musculus; assay: Toxicity in PS mouse allografted with mouse P388 cells assessed as change in body weight at 25 ug/kg relative to control; assay type: organism-based; conditions: in vivo, 0.025 mg/kg; how it was run: as §3
[31] = system: P388; assay: Antitumor activity against mouse P388 cells allografted in PS mouse assessed as median survival time at 0.2 ug/kg relative to control; assay type: functional; how it was run: as §1
[32] = system: Mus musculus; assay: Toxicity in PS mouse allografted with mouse P388 cells assessed as survival at 1.6 ug/kg after 4 days; assay type: organism-based; conditions: in vivo, 0.0016 mg/kg, 96 h; how it was run: as §2
[33] = system: Mus musculus; assay: Toxicity in PS mouse allografted with mouse P388 cells assessed as change in body weight at 0.1 ug/kg relative to control; assay type: organism-based; conditions: in vivo, 0.0001 mg/kg; how it was run: as §4

| Compound | T/C [1] [%] | T/C [2] [%] | T/C [3] [%] | Activity [5] | Activity [6] [g] | T/C [7] [%] | Activity [8] | Activity [9] | Activity [10] [g] | Activity [11] | Activity [12] | T/C [13] [%] | Activity [14] [g] | Activity [15] | T/C [16] [%] | Activity [17] [g] | Activity [18] [g] | Activity [19] [g] | T/C [20] [%] | Activity [21] | further results |
| --- | --- | --- | --- | --- | --- | --- | --- | --- | --- | --- | --- | --- | --- | --- | --- | --- | --- | --- | --- | --- | --- |
| COc1cc2cc(c1Cl)N(C)C(=O)C[C@H](OC(=O)[C@H](C)N(C)C(=O)C(C)C)[C@]1(C)O[C@H]1[C@H](C)[C@@H]1C[C@@](O)(NC(=O)O1)[C@H](OC)/C=C/C=C(\C)C2 | <80 | 145 | 155 | Non-toxic | -1.3 | 120 | Toxic | Non-toxic | -0.9 | Non-toxic | Non-toxic | 155 | 0.1 | Non-toxic | 190 | 0.1 | 0.1 | 0 | 155 | 1 nM | EC50 [4]: 0.0036 ng/mL (≈ 0.005 nM); Activity [22]: Non-toxic; inhibition [23]: Active; T/C [24]: <80%; T/C [25]: 125%; Activity [26]: 0.4 g; Activity [27]: Non-toxic; Activity [28]: 0.1 g; Activity [29]: Non-toxic; Activity [30]: 0.1 g; T/C [31]: 165%; Activity [32]: Non-toxic; Activity [33]: 0.3 g |
| COc1cc2cc(c1Cl)N(C)C(=O)C[C@H](OC(=O)C(C)C)[C@]1(C)O[C@H]1[C@H](C)[C@@H]1C[C@@](O)(NC(=O)O1)[C@H](OC)/C=C/C=C(\C)C2OC(C)=O (stereo not given in full) | 170 | 150 | 166 | Non-toxic | -0.9 | 179 | Non-toxic | Non-toxic | -0.4 | Non-toxic | Non-toxic | 162 | -1.3 | Non-toxic | 137 | -1 | -1 | -0.7 | 133 | 1 ×10⁻⁷ mol/L | EC50 [4]: 0.0015 ng/mL (≈ 0.00216 nM); Activity [22]: Non-toxic; inhibition [23]: Active; T/C [24]: <80%; T/C [25]: 125%; Activity [26]: -0.6 g; Activity [27]: Non-toxic; Activity [28]: -0.8 g; Activity [29]: Non-toxic; Activity [30]: -0.9 g; T/C [31]: 125%; Activity [32]: Non-toxic; Activity [33]: -0.5 g |
| COc1cc2cc(c1Cl)N(C)C(=O)C[C@H](OC(=O)[C@H](C)N(C)C(=O)CC(C)C)[C@]1(C)O[C@H]1[C@H](C)[C@@H]1C[C@@](O)(NC(=O)O1)[C@H](OC)/C=C/C=C(\C)C2 | 116 | 158 | 154 | Non-toxic | 0.8 | 187 | Non-toxic | Non-toxic | 0.2 | Non-toxic | Non-toxic | 154 | -0.6 | Non-toxic | 133 | -0.5 | 0.7 | -1.3 | 125 | 1 ×10⁻⁸ mol/L | Activity [22]: Non-toxic; inhibition [23]: Active; T/C [24]: <80%; T/C [25]: 120%; Activity [26]: -1.1 g; Activity [27]: Non-toxic; Activity [28]: 1.3 g; Activity [29]: Non-toxic; Activity [30]: -0.4 g; T/C [31]: 125%; Activity [32]: Non-toxic; Activity [33]: 1.4 g |
| CCC(=O)N(C)[C@@H](C)C(=O)O[C@H]1CC(=O)N(C)c2cc(cc(OC)c2Cl)C/C(C)=C/C=C/[C@@H](OC)[C@@]2(O)C[C@H](OC(=O)N2)[C@@H](C)[C@@H]2O[C@@]12C | <80 | 150 | 125 | Non-toxic | -2.1 | 104 | Toxic | Non-toxic | -0.6 | Non-toxic | Non-toxic | 154 | -1.1 | Non-toxic | 145 | -1.2 | -1.1 | -1.2 | 137 | 1 ×10⁻⁸ mol/L | Activity [22]: Non-toxic; inhibition [23]: Active; T/C [24]: <80%; T/C [25]: 137%; Activity [26]: -0.8 g; Activity [27]: Non-toxic; Activity [28]: -1.3 g; Activity [29]: Non-toxic; Activity [30]: -2.2 g; T/C [31]: 120%; Activity [32]: Non-toxic; Activity [33]: -1.1 g |
